Test results as given in PubChem BioAssay.
Values without a mark were called inactive. Records with an inconclusive call do not appear. Activity calls are given as the source filed them.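 How the source made its calls, unless noted: active means cell viability at or below a set limit in both duplicate runs, the limit being the all-compound median minus 4 SD (cut at about 23% in these data, passing the limit was not always enough); inconclusive means no clear call, values can overlap the other calls; inactive means the rest.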

Legend:
[1] = OD615 S. cerevisiae growth inhibition, permissive medium, pilot counter-assay, permissive growth control for S. cerevisiae lifespan shortening project (AID 705;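 active means growth inhibition above 25% in both replicates, a cutoff set 3 SD above the mean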); conditions: OD615, 24 h, at 10 µM, hits give high values
Summary of the method: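 Test system: Saccharomyces cerevisiae strain carrying genetically modified DeaD replicative-lifespan system; buffer or medium: SC raffinose/galactose permissive medium; dosing: one dose 10 µM, DMSO 0.25% final; times: 24 h exposure, 30 °C; measured by: OD at 615 nm; read-out basis: growth inhibition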

[2] = Restrictive medium S. cerevisiae growth inhibition, OD615, pilot screen of yeast lifespan reduction project, restrictive growth control (AID 706;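 active means growth inhibition above a set limit, 3 SD over mean compound inhibition, in both replicates, cut at about 43% in these data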;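 further: modified DeaD lifespan yeast strain shifted to restrictive glucose medium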); conditions: OD615, 48 h, at 10 µM, hits give high values
Summary of the method: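 material = engineered S. cerevisiae DeaD strain | buffer or medium = glucose-based CSMM-D restrictive medium | dosing = one concentration, 10 µM final, 0.25% DMSO | schedule = 4 h pre-growth plus 48 h compound exposure, 30 °C | detection = OD615 absorbance reading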

[3] = viability gain of MRP-1-high H69AR cells under doxorubicin, pilot screen, MRP-1 activator project, CellTiter-Glo, duplicate (AID 807;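 active means viability increase at or above a cutoff of the median across tested compounds plus 3 SD, cut at about 8.5% in these data, passing the limit was not always enough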;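 further: compound pretreatment 18-22 h then 72 h combined with doxorubicin; 0% = doxorubicin alone and 100% = vehicle without doxorubicin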); conditions: H69AR viability with doxorubicin, CellTiter-Glo luminescence; at 10 µM; hits give high values
[4] = growth suppression of beta-catenin knockout HCT116, pilot screen, human colon tumor cells (AID 823); conditions: CellTiter-Glo, 60 h, at 10 µM, hits give low values;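 further: 0% = wells killed by 20 µM Hyamine and 100% = untreated DMSO cell wells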
[5] = growth suppression of PTEN-deleted HCT116, pilot screen, cell-based, HCT116 clonal line, CellTiter-Glo (AID 824;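 active means viability at or below 27.92% in each of two runs, the all-compound median minus 4 SD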;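 further: 0% = 20 µM Hyamine control and 100% = vehicle cell control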); conditions: 60 h, at 10 µM, hits give low values
[6] = inhibitors of the yeast RAM network, pilot screen, dse1pr::URA3 reporter, 5-FOA selection (AID 869;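 active means inhibition over a set limit, the all-compound mean plus 3 SD, in both replicate runs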;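 further: 0% = DMSO wells with no growth and 100% = 10 µM 1-NA-PP1 with full growth; RAM network block rescues cells from 5-FOA so hits raise OD615 growth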); conditions: S. cerevisiae dse1pr::URA3 5-FOA growth, OD615, 2 d; at 10 µM; hits give high values; strain carries analog-sensitive mutant Cbk1 kinase
[7] = RAM signaling pathway blockade in yeast – S. cerevisiae, Pdr1DBD-CYC8 efflux-inhibited sensitized strain, primary screen (AID 1298;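 active means RAM network inhibition above 8.4% in each of two replicates, 3 SD over the compound average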;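 further: 0% = DMSO untreated cells without growth and 100% = 10 µM 1-NA-PP1 full growth; higher means more yeast growth rescued from 5-FOA killing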); conditions: S. cerevisiae cbk1-as DSE1-URA3 strain, 5-FOA growth OD615, 2 d; at 50 µM; hits give high values

| SMILES | growth inhibition [1] [%] | growth inhibition [2] [%] | viability increase [3] [%] | viability [4] | viability [5] | inhibition [6] [%] | RAM network inhibition [7] [%] |
| --- | --- | --- | --- | --- | --- | --- | --- |
| COc1ccc(Cl)cc1S(=O)(=O)n1ccnc1C(C)C | -8.68 | -13 | -2.46 | 102% | 93.3% | 1.74 | 2.15 |
| COc1cc(Cl)c(S(=O)(=O)NCc2cccnc2)cc1Cl | -9.13 | -9.08 | 0.38 | 99.5% | 97.3% | 0.745 | 4.73 |
| CN(C)S(=O)(=O)c1ccc(C(=O)OCCCN=C2NS(=O)(=O)c3ccccc32)cc1 | -13 | -15.2 | 0.05 | 109% | 102% | 0.955 | 2.94 |
| O=C(CSc1nnc2ccccn12)N1CCc2ccccc2C1 | -8.87 | 0.78 | -0.88 | 99.7% | 93.2% | 1.54 | 2.11 |
| CCn1c(SCC(=O)N2CCOCC2)nc(O)cc1=O | -6.62 | -12.7 | -0.84 | 105% | 103% | 2.59 | 1.54 |
| Cn1c(=O)[nH]c(=O)c2[nH]c(CN3CCN(Cc4ccccc4)CC3)nc21 | -9.19 | -10 | -0.77 | 104% | 99.5% | 0.395 | 1.09 |
| CCOC(=O)C1CCCN(C(=O)Cn2nc(Cc3cccnc3)c3ccccc3c2=O)C1 (stereo unspecified) | 3.18 | -7.92 | 1.09 | 99.5% | 102% | 2.21 | 2.19 |
| CC1Cc2nc(SCC(=O)Nc3ccc4c(c3)OCO4)n(CCc3ccccc3)c(=O)c2S1 (stereo unspecified) | -14 | -23.8 | -2.89 | 94.4% | 87.1% | 2.35 | 7.17 |
| Cc1cc2ncn(C3CC(=O)N(Cc4ccc(N5CCCC5=O)cc4)C3=O)c2cc1C (stereo unspecified) | -7.9 | 13.8 | -0.37 | 97.9% | 98.5% | 0.14 | 1.48 |
| CCSc1nnc(Cc2cc(=O)[nH]c(=O)[nH]2)n1-c1ccc(F)cc1 | -5.83 | -10.5 | 0.38 | 104% | 100% | 0.9 | 1.04 |
| Cn1c(=O)c2cc(S(=O)(=O)NC(C(=O)Nc3cccnc3)c3ccccc3)ccc2n(C)c1=O (stereo unspecified) | -3.52 | -1.8 | -2.15 | 99% | 91.9% | 1.96 | 0.58 |
| CCn1c(=O)cc(OCC(=O)N2CCc3ccccc32)c2ccccc21 | -19 | -15.4 | -3.92 | 96.1% | 89.9% | 2.09 | 3.25 |
| Cn1cccc1Cc1nnc(SCC(=O)NCc2ccccc2)n1-c1ccc(F)cc1 | -3.32 | 0.42 | -3.08 | 90.8% | 89.8% | 2.85 | 2.8 |
| CCOc1ccc(N=C2NC(=O)C(CC(=O)O)S2)cc1 (stereo unspecified) | -5.86 | 3 | -0.06 | 104% | 101% | 2.49 | 2.45 |
| CCCOC(=O)CC1C(=O)NCCN1Cc1ccccc1C (stereo unspecified) | -20.8 | -0.97 | -0.62 | 98.8% | 94.2% | 1.71 | 7.95 |
| CCCC(=O)NCCc1nc2ccccc2n1CCC | -7.3 | 2.73 | 0.5 | 102% | 101% | 2.72 | -1.16 |
| COc1ccc(N(C)C(=O)c2ccc3snnc3c2)cc1 | 4.09 | -8.11 | -1.56 | 105% | 94.3% | 2.6 | 0.05 |
| O=C1NC(=O)C(CC(=O)N(Cc2ccco2)C2(C(=O)NC3CCCCC3)CCCCC2)N1 (stereo unspecified) | -7.57 | -7.79 | -2.17 | 104% | 93.4% | -0.005 | 2.23 |
| O=C(Nn1c(=S)[nH]c2ccccc2c1=O)c1ccncc1 | 6.51 | -5.44 | -2.87 | 91.9% | 90.5% | 1.75 | 4.74 |
| COc1ccc(N2CCN(C(=O)C34CCC(C)(C(=O)C3)C4(C)C)CC2)cc1 (stereo unspecified) | -1.5 | 0.815 | -0.51 | 88% | 91.8% | 1.86 | -0.21 |
| CCCCN(C)CCNC(=O)Cn1ncc2c(=O)oc3ccc(C)cc3c21 | -3.19 | 0.355 | -2.9 | 95.1% | 94.2% | 0.93 | 3.72 |
| CCC(CC)C(=O)Nc1cc(=O)n(C)c(=O)n1C | -3.07 | 8.82 | -0.82 | 92.8% | 87.4% | 0.18 | -2.19 |
| COc1cccc(C(c2sc3ncnn3c2O)N2CCN(C(=O)c3ccco3)CC2)c1 (stereo unspecified) | -11.1 | -5.93 | 0.76 | 104% | 101% | 0.91 | 2.1 |
| N#CCc1nc2n(n1)Cc1ccccc1-2 | -6.24 | -25.7 | 0.02 | 105% | 96.8% | 3.54 | 2.06 |

| SMILES | growth inhibition [1] [%] | growth inhibition [2] [%] | viability increase [3] [%] | viability [4] | viability [5] | inhibition [6] [%] | RAM network inhibition [7] [%] |
| --- | --- | --- | --- | --- | --- | --- | --- |
| CCC1Oc2ccccc2N(CC(=O)NCCCN2CCOCC2)C1=O (stereo unspecified) | -2.59 | 4.67 | -1.49 | 109% | 105% | 1.29 | 0.62 |
| CNC(=O)c1ccc2snnc2c1 | -8.38 | 5.12 | -1.54 | 107% | 97.9% | 0.52 | -0.47 |
| CCOc1ccc2nc(NC(=O)c3ccoc3C)sc2c1 | 1.53 | -12.2 | -6.35 | 19.1% (active) | 17.1% (active) | 1.03 | 2.4 |
| CC(C)OCCCNC(=O)c1ccc2c(c1)ncn2C1CCCC1 | -12.5 | -6.74 | -2.69 | 102% | 97.5% | 1.38 | 1.62 |
| Fc1cccc(-c2cc3nc4c(c(N5CCC6(CC5)OCCO6)n3n2)CCCC4)c1 | 3.03 | -2.67 | -3.94 | 70.6% | 61.5% | 1.19 | -0.47 |
| CN(C)c1ccc(CN2CCCCCC2)cc1 | -3.95 | -24.5 | -2 | 87% | 88.1% | 0.44 | 0.1 |
| CCOc1ccc(N=CC2=C(O)CC(C)(C)CC2=O)cc1 | -18.6 | -0.24 | -0.38 | 92% | 103% | 1.86 | 1.77 |
| C=CCOc1ccc(C2c3c(oc4ccccc4c3=O)C(=O)N2c2ccccn2)cc1OCC (stereo unspecified) | -13.9 | -10.5 | -5.39 | 77.9% | 74.6% | 2.57 | 6.03 |
| Cc1c(C(=O)OC2CCCC2)[nH]c2c1C(=O)CC(c1ccco1)C2 (stereo unspecified) | -6.06 | -12.3 | -5.41 | 15.4% (active) | 17.7% (active) | 1.86 | 0.11 |
| Cc1ccc(-n2nc(C)c3c2OC(N)=C(C#N)C3c2cccs2)cc1 (stereo unspecified) | -14.8 | -26.3 | -3.41 | 90.5% | 88.5% | 1.91 | 0.52 |
| CN(C)C(C(=O)NC1CCCCC1)c1ccc(Cl)cc1 (stereo unspecified) | -5.65 | -17.6 | -3.08 | 80.2% | 84.2% | 0.575 | -0.68 |
| O=C(CSc1ccc2nnc(-c3cccnc3)n2n1)N1CCc2ccccc21 | -5.28 | 4.37 | -3.19 | 103% | 94.1% | 0.845 | 4.57 |
| Cc1c(C)n(C(=O)CSc2nncn2C)c2ccccc12 | 3.06 | 12.8 | -2.73 | 93.2% | 98.1% | 0.94 | 3 |
| COc1ccc(Nc2oc(-c3ccccc3Cl)nc2C#N)cc1 | 9.48 | 0.98 | -8 | 6.01% (active) | 8.29% (active) | 1.94 | 7.73 |
| Cc1c(C(=O)O)oc2ccc(S(=O)(=O)N3CCCCC3C(=O)O)cc12 (stereo unspecified) | 4.47 | -3.15 | -0.18 | 97.1% | 101% | 1.12 | 5.52 |
| COC(=O)c1cc(COc2ccc3c4c(c(=O)oc3c2)CCCC4)c(C)o1 | 2.28 | 5.14 | -0.68 | 103% | 100% | 0.985 | 3.78 |
| O=C(Cn1c(-c2cncs2)nc2ccccc21)NCCc1ccccc1 | -6.77 | -8.58 | -2.77 | 99.6% | 92.7% | 1.25 | 4.43 |
| CCOC(=O)N1CCN(CC(=O)Nc2ccc(C)cc2)CC1 | -4.43 | 4.79 | -3.03 | 98.3% | 100% | 1.11 | -0.15 |
| O=C1CCCC(O)=C1C1C2=C(CCCC2=O)Oc2ccccc21 (stereo unspecified) | -12.6 | -10.5 | -5.35 | 91.6% | 90.1% | 2.33 | 3.55 |
| COc1cccc2sc(Nc3nnc(-c4ccccc4Cl)o3)nc12 | -29.8 | -13.7 | -4.31 | 15.4% (active) | 18.8% (active) | 1.1 | 1.26 |
| CCOc1ccc(-c2nnc3n2N=C(c2ccc(OC)cc2)CS3)cc1 | -2.4 | -3.84 | -5.29 | 84% | 82% | 1.72 | 5.3 |
| CCOc1ccc(C2N(c3ccc(F)cc3)C(=O)C3CCCN32)cc1 (stereo unspecified) | -6.9 | -2.44 | -0.91 | 94.3% | 91.2% | 2.38 | 4.43 |
| COc1ccccc1NC(=O)c1ccc(S(=O)(=O)N2CCCC2)cc1 | -5.88 | -5.9 | 0.68 | 114% | 94.9% | 2.33 | 2.32 |
| COc1ccc(S(=O)(=O)N2CCN(C)CC2)cc1C | -15.1 | -4 | 1.37 | 88.4% | 92.1% | 3.29 | 3.02 |
